ChEMBL document CHEMBL4665625, “New pyrido[3,4-g]quinazoline derivatives as CLK1 and DYRK1A inhibitors: synthesis, biological evaluation and binding mode analysis” (Eur J Med Chem, 2019)

Tests used:
U2OS = assay: Antiproliferative activity against human U2OS cells assessed as cell viability at 2 uM after 48 hrs by CellTiter96 AQueous assay relative to control; assay type: functional; details: read-out: Activity
How it was run: (§1)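 Cells grown in McCoy's 5a (HCT116), DMEM (SH-SY5Y, MDA-MB231, U-2 OS) or DMEM:F12 (hTERT-RPE1), each with 10% fetal calf serum, 2 mM L-glutamine, penicillin/streptomycin. Exposed to compound at 2 μM for 48 h; viability read by CellTiter96 AQueous per manufacturer, as % of DMSO-treated cells. Triplicate, mean ± SD; staurosporine as positive control.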

[1] = molecular target: T1, Cyclin-dependent kinase 5/CDK5 activator 1 (Homo sapiens) (UniProt Q00535+Q15078); assay: Inhibition of recombinant human CDK5/p25 expressed in bacteria assessed as residual activity at 10 uM using histone H1 as substrate in presence of [gamma-33P]ATP relative to control
How it was run: (§2)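 Human recombinant CDK5/p25 (bacterially expressed) assayed with 0.8 μg/μl histone H1 as substrate and 15 μM [γ-33P]ATP. Residual activity versus DMSO controls, triplicate.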

Sus scrofa domesticus [2] = organism: Sus scrofa domesticus; assay: Inhibition of porcine brain CK1delta/epsilon assessed as residual activity at 10 uM using RRKHAAIGSpAYSITA as substrate in presence of [gamma-33P]ATP relative to control; assay type: tissue-based
[3] = molecular target: T2, Dual specificity protein kinase CLK1 (Mus musculus, UniProt P22518); assay: Inhibition of recombinant mouse CLK1 expressed in bacteria using GRSRSRSRSRSR as substrate in presence of [gamma-33P]ATP
Sus scrofa domesticus [4] = organism: Sus scrofa domesticus; assay: Inhibition of porcine brain CK1delta/epsilon assessed as residual activity at 1 uM using RRKHAAIGSpAYSITA as substrate in presence of [gamma-33P]ATP relative to control; assay type: tissue-based
MDA-MB-231 = assay: Antiproliferative activity against human MDA-MB-231 cells assessed as cell viability at 2 uM after 48 hrs by CellTiter96 AQueous assay relative to control; assay type: functional; details: read-out: Activity; how it was run: as §1
HCT-116 = assay: Antiproliferative activity against human HCT116 cells assessed as cell viability at 2 uM after 48 hrs by CellTiter96 AQueous assay relative to control; assay type: functional; details: read-out: Activity; how it was run: as §1
[5] = molecular target: T1, Cyclin-dependent kinase 5/CDK5 activator 1 (Homo sapiens); assay: Inhibition of recombinant human CDK5/p25 expressed in bacteria assessed as residual activity at 1 uM using histone H1 as substrate in presence of [gamma-33P]ATP relative to control; how it was run: as §2
[6] = molecular target: Dual specificity tyrosine-phosphorylation-regulated kinase 1A (Rattus norvegicus) (UniProt Q63470); assay: Inhibition of rat DYRK1A kinase domain (1 to 499 residues) expressed in bacteria assessed as residual activity at 1 uM using KKISGRLSPIMTEQ as substrate in presence of [gamma-33P]ATP relative to control
How it was run: (§3)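 Buffer: 10 mM MgCl2, 1 mM EGTA, 1 mM DTT, 25 mM Tris-HCl pH 7.5, 50 μg/ml heparin, 0.15 mg/ml BSA.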

[7] = molecular target: Dual specificity protein kinase CLK1 (Mus musculus) (UniProt P22518); assay: Inhibition of recombinant mouse CLK1 expressed in bacteria assessed as residual activity at 10 uM using GRSRSRSRSRSR as substrate in presence of [gamma-33P]ATP relative to control
[8] = molecular target: T3, Dual specificity tyrosine-phosphorylation-regulated kinase 1A (Rattus norvegicus, UniProt Q63470); assay: Inhibition of rat DYRK1A kinase domain (1 to 499 residues) expressed in bacteria using KKISGRLSPIMTEQ as substrate in presence of [gamma-33P]ATP; how it was run: as §3
[9] = Antiproliferative activity against hTERT-RPE1 cells assessed as cell viability at 2 uM after 48 hrs by CellTiter96 AQueous assay relative to control; assay type: cell-based, TERT-RPE1; details: human, read-out: Activity; how it was run: as §1
[10] = molecular target: Dual specificity protein kinase CLK1 (Mus musculus) (UniProt P22518); assay: Inhibition of recombinant mouse CLK1 expressed in bacteria assessed as residual activity at 1 uM using GRSRSRSRSRSR as substrate in presence of [gamma-33P]ATP relative to control
[11] = molecular target: T4, Glycogen synthase kinase-3 (Sus scrofa) (UniProt B2LUN4+I6LNT8); assay: Inhibition of porcine brain GSK-3alpha/beta assessed as residual activity at 1 uM using YRRAAVPPSPSLSRHSSPHQSpEDEEE as substrate in presence of [gamma-33P]ATP relative to control; assay type: tissue-based; details: Sus scrofa domesticus
How it was run: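 Affinity-purified porcine brain GSK-3α/β with 0.01 µg/µl GS-1 peptide (phosphoserine-primed) as substrate and 15 µM [γ-33P]ATP. Buffer was 25 mM Tris-HCl pH 7.5, 10 mM MgCl2, 1 mM EGTA, 1 mM DTT, 50 µg/ml heparin and 0.15 mg/ml BSA. Radioactive incorporation was compared with DMSO-dilution controls, in triplicate.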

[12] = molecular target: T4, Glycogen synthase kinase-3 (Sus scrofa); assay: Inhibition of porcine brain GSK-3alpha/beta assessed as residual activity at 10 uM using YRRAAVPPSPSLSRHSSPHQSpEDEEE as substrate in presence of [gamma-33P]ATP relative to control; assay type: tissue-based; details: Sus scrofa domesticus
[13] = molecular target: Dual specificity tyrosine-phosphorylation-regulated kinase 1A (Rattus norvegicus) (UniProt Q63470); assay: Inhibition of rat DYRK1A kinase domain (1 to 499 residues) expressed in bacteria assessed as residual activity at 10 uM using KKISGRLSPIMTEQ as substrate in presence of [gamma-33P]ATP relative to control; how it was run: as §3
SH-SY5Y = assay: Antiproliferative activity against human SH-SY5Y cells assessed as cell viability at 2 uM after 48 hrs by CellTiter96 AQueous assay relative to control; assay type: functional; details: read-out: Activity; how it was run: as §1
[14] = molecular target: T2, Dual specificity protein kinase CLK1; assay: Inhibition of recombinant mouse CLK1 expressed in bacteria using GRSRSRSRSRSR as substrate measured after 30 mins in presence of ATP by ADP-Glo kinase assay
How it was run: (§4)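 ADP-Glo luminescent kinase assay at 10 μM ATP, 30 min reaction at 30 °C; luminescence read as relative light units to derive IC50.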

[15] = molecular target: T3, Dual specificity tyrosine-phosphorylation-regulated kinase 1A; assay: Inhibition of rat DYRK1A kinase domain (1 to 499 residues) expressed in bacteria using KKISGRLSPIMTEQ as substrate measured after 30 mins in presence of ATP by ADP-Glo kinase assay; how it was run: as §4
[16] = Selectivity index, ratio of IC50 for recombinant mouse CLK1 expressed in bacteria to IC50 for rat DYRK1A kinase domain (1 to 499 residues) expressed in bacteria

T2 sequence (P22518 whole entry): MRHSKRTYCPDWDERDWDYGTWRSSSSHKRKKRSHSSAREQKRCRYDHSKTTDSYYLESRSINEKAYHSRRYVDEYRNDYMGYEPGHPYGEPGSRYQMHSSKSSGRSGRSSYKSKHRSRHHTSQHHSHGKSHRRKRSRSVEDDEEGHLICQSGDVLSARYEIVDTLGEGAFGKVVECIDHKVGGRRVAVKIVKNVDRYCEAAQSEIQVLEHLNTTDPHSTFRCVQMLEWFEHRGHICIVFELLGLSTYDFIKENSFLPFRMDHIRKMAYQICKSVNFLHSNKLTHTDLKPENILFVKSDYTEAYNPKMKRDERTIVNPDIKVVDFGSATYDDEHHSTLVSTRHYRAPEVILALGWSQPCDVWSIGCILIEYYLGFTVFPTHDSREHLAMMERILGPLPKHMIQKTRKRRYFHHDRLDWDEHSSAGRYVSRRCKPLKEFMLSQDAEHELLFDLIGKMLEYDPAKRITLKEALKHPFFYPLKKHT
Chain of Dual specificity protein kinase CLK1 (Mus musculus) (P22518 whole entry, looked up, the tested form may be a part): as the sequence (P22518 whole entry) above
T1 sequence (Q00535 whole entry): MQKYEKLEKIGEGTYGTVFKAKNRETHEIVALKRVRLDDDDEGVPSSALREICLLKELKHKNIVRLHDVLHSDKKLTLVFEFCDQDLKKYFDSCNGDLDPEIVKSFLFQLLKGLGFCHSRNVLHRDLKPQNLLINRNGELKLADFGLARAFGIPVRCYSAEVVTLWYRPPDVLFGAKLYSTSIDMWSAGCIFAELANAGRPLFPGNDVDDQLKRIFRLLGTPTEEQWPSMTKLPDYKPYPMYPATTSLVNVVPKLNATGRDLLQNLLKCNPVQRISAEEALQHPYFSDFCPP
T1 sequence (Q15078 99-307 partner limits assumed): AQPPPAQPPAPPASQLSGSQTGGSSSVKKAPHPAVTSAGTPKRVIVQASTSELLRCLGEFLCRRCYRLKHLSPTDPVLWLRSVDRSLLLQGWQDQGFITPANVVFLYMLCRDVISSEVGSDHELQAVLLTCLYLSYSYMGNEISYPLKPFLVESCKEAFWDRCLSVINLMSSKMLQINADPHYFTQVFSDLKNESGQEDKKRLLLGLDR

| SMILES | viability at 2 µM (U2OS) [%] | Activity [1] [%] | Activity (Sus scrofa domesticus [2]) [%] | IC50 [3] [nM] | Activity (Sus scrofa domesticus [4]) [%] | viability at 2 µM (MDA-MB-231) [%] | viability at 2 µM (HCT-116) [%] | Activity [5] [%] | Activity [6] [%] | Activity [7] [%] | IC50 [8] [nM] | viability at 48 h, 2 µM [9] [%] | Activity [10] [%] | Activity [11] [%] | Activity [12] [%] | Activity [13] [%] | viability at 2 µM (SH-SY5Y) [%] | IC50 [14] [nM] | IC50 [15] [nM] | Ratio IC50 [16] |
| --- | --- | --- | --- | --- | --- | --- | --- | --- | --- | --- | --- | --- | --- | --- | --- | --- | --- | --- | --- | --- |
| CN1CCN(CCNc2ncc3cc4cnccc4c(N)c3n2)CC1 | 13 | 55 | 70 | 210 | 100 | 21.7 | 6.1 | 88 | 19 | 4 | 120 | 19.4 | 21 | 44 | 22 | 2 | 62 |  |  |  |
| CNc1ncc2cc3cnccc3c(N)c2n1 |  | 3 | 60 |  | 85 |  |  | 33 | 27 | 1 |  |  | 9 | 79 | 40 | 1 |  | 274 |  |  |
| Nc1c2ccncc2cc2cnc(NCCN3CCOCC3)nc12 |  | 10 | 34 |  | 77 |  |  | 52 | 17 | 4 |  |  | 27 | 76 | 24 | 1 |  |  | 197 |  |
| Nc1c2ccncc2cc2cnc(NCCCN3CCCC3)nc12 | 33 | 44 | 23 |  | 69 | 22 | 21 | 86 | 25 | 4 | 90 | 52 | 26 | 50 | 23 | 1 | 92.2 |  |  |  |
| CN(C)CCCNc1ncc2cc3cnccc3c(N)c2n1 | 0 | 34 | 61 | 120 | 96 | 0.4 | 0 | 77 | 17 | 1 | 120 | 0 | 14 | 36 | 10 | 1 | 0 |  |  |  |
| CN1CCN(CCCNc2ncc3cc4cnccc4c(N)c3n2)CC1 | 0.1 | 15 | 30 | 117 | 61 | 3.6 | 0 | 49 | 4 | 6 | 20 | 0 | 8 | 35 | 4 | 1 | 0.1 |  |  | 5.9 |
| Nc1c2ccncc2cc2cnc(NCCCN3CCOCC3)nc12 | 6.4 | 23 | 24 | 290 | 53 | 15 | 0.8 | 67 | 5 | 4 | 23 | 0 | 20 | 41 | 6 | 6 | 3.6 |  |  | 12.6 |
| CCN(CC)CCCNc1ncc2cc3cnccc3c(N)c2n1 |  | 20 | 45 | 160 | 68 |  |  | 68 | 24 | 2 | 80 |  | 21 | 61 | 22 | 2 |  |  |  |  |
| CNc1ncc2cc3cnccc3c([N+](=O)[O-])c2n1 | 19.5 | 38 | 45 | 18 | 98 | 41 | 22 | 73 | 39 | 2 |  | 36 | 5 | 70 | 51 | 13 | 52 |  |  |  |
